The nature of series [1]: Metabolic stability in mouse liver microsomes assessed as half life at 0.1 uM preincubated for 10 mins followed by NADPH addition and measured for 60 mins by LC-MS/MS analysis. It counts as ADME, Microsome. Particulars: time 70 min. The method, boiled down: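 Mouse liver microsomes 0.33 mg/mL in 0.1 M Tris pH 7.4 with 5 mM MgCl₂, 0.01% DMSO and 0.005% BSA. Compound final […]. Preincubated 10 min at 37 °C; reaction started with 1 mM NADPH. Samples at 0, 7, 17, 30 and 60 min quenched with cold methanol, then analysed by LC-MS/MS.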

Series [2] relates to 3T3-L1. Put plainly: Anti-lipolytic activity in mouse 3T3-L1 cells assessed as inhibition of forskolin-stimulated glycerol release at 80 uM preincubated for 24 hrs followed by forskolin stimulation for 1 hr. Format: functional, cell-based. Particulars: time 25.0 hrs.
The subject of series [3] is 3T3-L1. Put plainly: Cytotoxicity against mouse 3T3-L1 cells assessed as reduction in cell viability at 100 uM incubated for 24 hrs by CCK8 assay. Format: cell-based. Particulars: 3t3-l1, 24 h.
For series [4], the target named is T1, Fatty acid-binding protein, adipocyte (Homo sapiens, UniProt P15090). Put plainly: Displacement of 1,8-ANS from FABP4 (unknown origin) incubated for 3 mins by fluorescence based analysis. The method in brief:
(§1)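 1,8-ANS displacement using purified recombinant FABP3, FABP4 or FABP5. Compound incubated with protein and 1,8-ANS in phosphate buffer for 3 min at room temperature. Fluorescence read at ex 370/em 470 nm. IC50 by nonlinear regression, mean ± SD of three independent experiments.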
Target sequence in this assay (P15090 whole entry): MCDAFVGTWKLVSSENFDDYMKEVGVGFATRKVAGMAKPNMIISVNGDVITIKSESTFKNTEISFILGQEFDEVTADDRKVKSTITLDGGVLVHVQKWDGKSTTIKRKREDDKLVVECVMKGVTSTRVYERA

The target in series [5] is T1, Fatty acid-binding protein, adipocyte. Put plainly: Displacement of 1,8-ANS from FABP4 (unknown origin) at 25 uM incubated for 3 mins by fluorescence based analysis relative to control. The method, boiled down: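 Single-concentration percent inhibition in the 1,8-ANS displacement assay with FABP4. Compound incubated with protein and probe in phosphate buffer for 3 min at room temperature; fluorescence read at ex 370/em 470 nm.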
Target sequence in this assay (P15090 2-132 limits assumed): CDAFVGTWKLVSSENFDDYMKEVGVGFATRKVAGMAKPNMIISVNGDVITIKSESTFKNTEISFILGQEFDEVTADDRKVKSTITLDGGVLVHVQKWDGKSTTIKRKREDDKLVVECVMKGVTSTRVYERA

Series [6] addresses Fatty acid-binding protein, heart (Homo sapiens, UniProt P05413). Put plainly: Displacement of 1,8-ANS from FABP3 (unknown origin) incubated for 3 mins by fluorescence based analysis. The method in brief: as §1
The target of series [7] is Fatty acid-binding protein 5 (Homo sapiens, UniProt Q01469). Put plainly: Displacement of 1,8-ANS from FABP5 (unknown origin) incubated for 3 mins by fluorescence based analysis.
Sequence of Fatty acid-binding protein 5 (Q01469 whole entry): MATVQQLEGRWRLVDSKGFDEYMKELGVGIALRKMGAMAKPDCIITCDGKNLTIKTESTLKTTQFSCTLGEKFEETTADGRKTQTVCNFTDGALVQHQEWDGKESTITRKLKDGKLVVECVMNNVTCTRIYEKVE
For series [8], the species on record is Homo sapiens. As to the kind of experiment: Selectivity ratio of IC50 for FABP3 (unknown origin) to IC50 for FABP4 (unknown origin). The method, boiled down:
as §1

For series [9], the species on record is Homo sapiens. As to the kind of experiment: Selectivity ratio of IC50 for FABP3 (unknown origin) to IC50 for FABP5 (unknown origin). The method, boiled down: as §1

SMILES strings stand for the structures. The source made the active and inactive calls. The calls are words filed in the database; no cut-off is given here.

In general, half-life refers to how long it takes for the measured level to halve. The term IC50 denotes the concentration at which inhibition is half-maximal. Low values mean inhibition by little substance, high ones a need for much substance. As usually defined, the inhibition is how much of the control response was suppressed. Lower therefore signals a weak effect.

Sequence of Fatty acid-binding protein, heart (P05413 whole entry): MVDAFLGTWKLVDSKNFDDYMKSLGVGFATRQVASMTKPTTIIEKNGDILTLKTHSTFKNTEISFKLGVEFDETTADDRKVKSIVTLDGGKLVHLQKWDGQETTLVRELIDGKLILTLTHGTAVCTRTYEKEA

Regarding `Cc1cc(F)ccc1-c1ccc(S(=O)(=O)Nc2ccc(F)c(C(=O)O)c2)c2ccccc12`, the half-life at 0.1 µM in series [1] was 88.4 min. For the same compound, the result in [2] was Active. Further, the Activity result in [3] is recorded as “Non-Toxic”. In series [4], this compound returned a half-maximal inhibitory concentration (IC50) of 5 µM. For the same compound, in series [5], the inhibition was found to be 85%.
The compound `COc1c(-c2ccccc2F)cc(S(=O)(=O)Nc2ccc(F)c(CC(=O)O)c2)c2ccccc12` showed a half-inhibitory concentration (IC50) in [4] of 5.25 µM. The compound also yielded an inhibition in series [5] of 87%.
For `O=C(O)c1cc(NS(=O)(=O)c2ccc(-c3ccc(F)cc3)c3ccccc23)ccc1F`, the IC50 in [4] worked out at 7.68 µM. The same compound gave an inhibition in series [5] of 80%.
For `Cc1noc(C)c1-c1ccc(S(=O)(=O)Nc2ccc(F)c(C(=O)O)c2)c2ccccc12`, the inhibition in series [5] was determined as 61%.
Regarding `O=C(O)c1cc(NS(=O)(=O)c2ccc(-c3ccc(C(F)(F)F)cc3)c3ccccc23)ccc1F`, the inhibition in series [5] amounted to 40%.
For the compound `O=C(O)c1cc(NS(=O)(=O)c2ccc(-c3ccc(F)c(Cl)c3)c3ccccc23)ccc1F`, the half-maximal inhibitory concentration (IC50) was 103 µM in series [6], 6.33 µM in series [7] and 7.84 µM in [4]. Moreover, the Ratio IC50 came to 13.1 in series [8] and 16.3 in series [9]. Also, the Activity entry in [3] is given as “Non-Toxic”. The same compound gave an inhibition in [5] of 78%.
For the compound `Cc1c(Cl)cccc1OCc1[nH]c2nc(-c3ccccc3)nn2c(=O)c1C`, the IC50 in series [6] stood at 1.95 µM; in series [4], 6.34 µM. In addition, the Ratio IC50 in series [8] was 0.31; in [9], 0.08. Besides, the inhibition in series [5] stood at 97%.
The compound `COc1c(-c2ccccc2O)cc(S(=O)(=O)Nc2ccc(F)c(CC(=O)O)c2)c2ccccc12` yielded an IC50 in series [4] of 8.03 µM. The compound further displayed an inhibition in series [5] of 86%.
Regarding `COc1c(-c2ccccc2Cl)cc(S(=O)(=O)Nc2ccc(F)c(CC(=O)O)c2)c2ccccc12`, the half-life at 0.1 µM in series [1] is 43.1 min. For the same compound, the IC50 was 7.57 µM in [7] and 8.02 µM in series [4]. In addition, the result in series [2] was Active. For the same compound, the Activity entry in series [3] is given as “Non-Toxic”. The inhibition in series [5] was 77%.
In series [4], `COc1c(-c2ccc(F)cc2F)cc(S(=O)(=O)Nc2ccc(F)c(CC(=O)O)c2)c2ccccc12` registered a half-inhibitory concentration (IC50) of 3.14 µM. Also, in series [5], the inhibition was determined as 96%.
As for `O=C(O)c1cc(NS(=O)(=O)c2ccc(-c3ccc(F)cc3F)c3ccccc23)ccc1F`, the Activity result in series [3] is “Non-Toxic”. For the same compound, the IC50 in series [4] is 4.7 µM. The compound further had an inhibition in series [5] of 85%.
As to `O=C(O)c1cc(NS(=O)(=O)c2ccc(OCCC3CCCCC3)c3ccccc23)ccc1F`, the half-life at 0.1 µM in series [1] was 23.5 min.
In series [7], `COc1c(-c2ccccc2C(F)(F)F)cc(S(=O)(=O)Nc2ccc(F)c(CC(=O)O)c2)c2ccccc12` registered an IC50 of 7.72 µM. Moreover, the inhibition in [5] stood at 56%.
The compound `COc1c(-c2ccc(F)c(Cl)c2)cc(S(=O)(=O)Nc2ccc(F)c(CC(=O)O)c2)c2ccccc12` returned a 50% inhibitory concentration (IC50) in [4] of 5 µM. Moreover, in series [5], the inhibition was 88%.
In turn, `COc1c(-c2ccc(F)cc2)cc(S(=O)(=O)Nc2ccc(F)c(CC(=O)O)c2)c2ccccc12` had an IC50 in [4] of 4.71 µM. For the same compound, in [5], the inhibition was 95%.
As for `COc1c(-c2ccccc2C)cc(S(=O)(=O)Nc2ccc(F)c(CC(=O)O)c2)c2ccccc12`, the IC50 in series [7] was 7.72 µM; in series [4], 5.16 µM. This compound also showed an inhibition in series [5] of 80%.
Turning to `O=C(O)c1cc(NS(=O)(=O)c2ccc(-c3ccc(O)cc3)c3ccccc23)ccc1F`, the half-maximal inhibitory concentration (IC50) in series [4] was found to be 8.24 µM. In addition, the inhibition in [5] is 73%.
With `COc1c(-c2cc(Cl)ccc2Cl)cc(S(=O)(=O)Nc2ccc(F)c(CC(=O)O)c2)c2ccccc12`, the inhibition in [5] was found to be 52%.
Take `CCc1ccccc1-c1cc(S(=O)(=O)Nc2ccc(F)c(CC(=O)O)c2)c2ccccc2c1OC`: the values for the half-inhibitory concentration (IC50) in [7] and in series [4] were 3.2 µM and 14.3 µM, respectively. For the same compound, the inhibition in series [5] was 63%.
Turning to `COc1c(-c2ccc(F)cc2Cl)cc(S(=O)(=O)Nc2ccc(F)c(CC(=O)O)c2)c2ccccc12`, the half-maximal inhibitory concentration (IC50) in series [7] stood at 6.08 µM; in series [4] it was 4.77 µM. Moreover, the Activity result in series [3] was “Non-Toxic”. The compound also had an inhibition in series [5] of 90%.
`COc1c(-c2ccc(F)cc2C)cc(S(=O)(=O)Nc2ccc(F)c(C(=O)O)c2)c2ccccc12`: in [1], the half-life at 0.1 µM was 102 min. Besides, the concentration for half-maximal inhibition (IC50) in series [7] was 8.97 µM; in series [4], 2.63 µM. Also, the outcome in series [2] was inactive. For the same compound, in [5], the inhibition is 95%.
Turning to `O=C(O)c1cc(NS(=O)(=O)c2ccc(-c3ccncc3)c3ccccc23)ccc1F`, the inhibition in [5] was found to be 52%.
`O=C(O)c1cc(NS(=O)(=O)c2ccc(-c3ccccc3OC(F)(F)F)c3ccccc23)ccc1F`: the IC50 in series [7] turned out to be 8.2 µM; in [4], 12.5 µM. The same compound returned an inhibition in series [5] of 74%.
`COc1c(-c2cccc(Cl)c2F)cc(S(=O)(=O)Nc2ccc(F)c(CC(=O)O)c2)c2ccccc12` registered an IC50 in [4] of 6.45 µM. Moreover, the inhibition in series [5] is 84%.
In the case of `COc1c(-c2ccccc2C(C)C)cc(S(=O)(=O)Nc2ccc(F)c(CC(=O)O)c2)c2ccccc12`, the half-life at 0.1 µM in series [1] amounted to 15.1 min. The IC50 in [7] was determined as 2.9 µM. The outcome in series [2] was Active. Further, in [3], the Activity entry is recorded as “Non-Toxic”. In [5], this compound had an inhibition of 50%.
Turning to `CC(C)c1ccccc1-c1ccc(S(=O)(=O)Nc2ccc(F)c(C(=O)O)c2)c2ccccc12`, the IC50 amounted to 16.8 µM in series [7] and 11.9 µM in [4]. In addition, the inhibition in series [5] came out at 74%.
Regarding `O=C(O)c1cc(NS(=O)(=O)c2ccc(-c3ccccc3)c3ccccc23)ccc1F`, the IC50 in series [4] turned out to be 4.84 µM. In series [5], this compound displayed an inhibition of 82%.

For the origin of these results see ChEMBL document CHEMBL4831507, “Development of FABP4/5 inhibitors with potential therapeutic effect on type 2 Diabetes Mellitus” (Eur J Med Chem, 2021).
